Source: ChEMBL document CHEMBL1127669, “Conformationally constrained peptides and semipeptides derived from RGD as potent inhibitors of the platelet fibrinogen receptor and platelet aggregation” (J Med Chem, 1994)
Starred links: 1 amine or outer side, 2 acyl side, 3 side chain; linkers in the order of their positions; H or OH if unused. Positions of bridges follow the written chain, without caps; N, C: chain ends. Non-standard residues stand in square brackets, D forms with d. Residues, ends and D or L forms follow the SMILES beside them. *: point of attachment. X2 = O=C(CN([C@@H](CS[*:3])C(=O)[*:2])[*:1])c1ccccc1; X4 = O=C([C@@H](N[*:1])[C@@H](S[*:3])c1ccccc1)[*:2]; X1 = O=C([C@@H](N[*:1])[C@H](S[*:3])c1ccccc1)[*:2]; NMeR = CN[C@@H](CCCNC(=N)N)C(=O)O; Pen = CC(C)(S)[C@H](N)C(=O)O; Pentanoyl = CCCCC(=O)*; X3 = CC(S)C(=O)*

Key:
[1] = species on record: Canis familiaris; experiment: Inhibition of platelet aggregation in canine platelet rich plasma induced by ADP; assay type: functional, Canis lupus familiaris
Method in brief: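 Citrated canine PRP aggregation read optically by light transmittance. Peptide stock was 12 mM in 0.2 M acetic acid. Final 200 µM peptide and 10 µM ADP, pH 7.7, after 5-min preincubation with peptide.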

[2] = target: Integrin alpha-IIb/beta-3 (Homo sapiens, UniProt P05106+P08514); experiment: Tested for inhibition of fibrinogen binding to purified GPIIb/IIIa isolated from human platelets and reconstituted in liposomes
Method in brief: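 Displacement of [¹²⁵I]fibrinogen from purified human platelet GPIIb/IIIa incorporated into phospholipid vesicles. Values without statistical limits come from a single determination.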

Chain of Integrin alpha-IIb/beta-3 (P05106 27-788 limits assumed): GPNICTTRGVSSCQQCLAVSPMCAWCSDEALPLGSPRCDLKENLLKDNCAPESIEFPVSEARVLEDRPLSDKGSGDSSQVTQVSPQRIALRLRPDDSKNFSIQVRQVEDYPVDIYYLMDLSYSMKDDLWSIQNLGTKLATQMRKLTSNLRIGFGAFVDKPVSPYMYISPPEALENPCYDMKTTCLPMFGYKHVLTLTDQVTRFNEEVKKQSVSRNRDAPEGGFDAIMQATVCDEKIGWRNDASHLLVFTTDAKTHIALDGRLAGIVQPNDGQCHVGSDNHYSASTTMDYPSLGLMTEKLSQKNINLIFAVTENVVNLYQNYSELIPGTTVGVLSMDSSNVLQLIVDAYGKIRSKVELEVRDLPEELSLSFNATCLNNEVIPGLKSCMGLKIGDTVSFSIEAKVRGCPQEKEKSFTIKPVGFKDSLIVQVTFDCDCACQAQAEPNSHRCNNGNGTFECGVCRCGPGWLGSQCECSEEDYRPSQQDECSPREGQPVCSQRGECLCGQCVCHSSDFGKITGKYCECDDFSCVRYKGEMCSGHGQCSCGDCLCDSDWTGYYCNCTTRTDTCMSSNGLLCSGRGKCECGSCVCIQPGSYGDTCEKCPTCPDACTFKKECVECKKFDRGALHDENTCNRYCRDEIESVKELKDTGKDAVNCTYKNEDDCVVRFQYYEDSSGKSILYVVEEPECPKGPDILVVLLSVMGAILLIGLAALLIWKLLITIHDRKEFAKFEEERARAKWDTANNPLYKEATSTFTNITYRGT
Chain of Integrin alpha-IIb/beta-3 (P08514 32-887 limits assumed): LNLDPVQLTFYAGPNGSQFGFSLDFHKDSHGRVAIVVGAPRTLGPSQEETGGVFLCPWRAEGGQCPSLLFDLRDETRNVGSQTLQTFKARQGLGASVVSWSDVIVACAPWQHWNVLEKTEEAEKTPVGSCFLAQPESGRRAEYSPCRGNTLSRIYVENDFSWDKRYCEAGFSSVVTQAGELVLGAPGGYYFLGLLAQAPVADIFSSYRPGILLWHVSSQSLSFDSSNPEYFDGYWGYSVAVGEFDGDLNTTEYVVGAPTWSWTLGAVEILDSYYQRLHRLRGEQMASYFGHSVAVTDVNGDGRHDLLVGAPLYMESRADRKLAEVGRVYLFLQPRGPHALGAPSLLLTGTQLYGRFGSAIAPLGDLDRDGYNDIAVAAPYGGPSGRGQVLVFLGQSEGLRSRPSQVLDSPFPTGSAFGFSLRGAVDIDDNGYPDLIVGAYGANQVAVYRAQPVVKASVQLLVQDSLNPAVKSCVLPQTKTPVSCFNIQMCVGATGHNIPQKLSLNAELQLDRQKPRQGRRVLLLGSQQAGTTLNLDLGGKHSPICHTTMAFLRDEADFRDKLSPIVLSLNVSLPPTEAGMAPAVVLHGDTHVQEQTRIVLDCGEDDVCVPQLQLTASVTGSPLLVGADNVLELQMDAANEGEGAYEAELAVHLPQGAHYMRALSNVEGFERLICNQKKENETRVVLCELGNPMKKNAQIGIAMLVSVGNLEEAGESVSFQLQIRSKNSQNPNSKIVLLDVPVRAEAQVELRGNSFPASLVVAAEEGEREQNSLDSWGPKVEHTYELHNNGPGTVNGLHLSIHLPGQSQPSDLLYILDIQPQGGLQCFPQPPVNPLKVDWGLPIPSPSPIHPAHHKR
Chain of Integrin alpha-IIb/beta-3 (P08514 891-1039 limits assumed): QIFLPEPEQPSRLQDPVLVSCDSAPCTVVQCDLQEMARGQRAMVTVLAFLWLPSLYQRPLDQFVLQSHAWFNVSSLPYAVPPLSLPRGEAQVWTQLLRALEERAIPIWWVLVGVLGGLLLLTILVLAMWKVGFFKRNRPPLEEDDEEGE

Row | SMILES | IC50 ([1]; Canis lupus familiaris, Plasma) [µM] | Ki [2] [µM] | IC50 [1] [µM]
1 | CC(=O)N[C@H]1CSSC(C)(C)[C@@H](C(N)=O)NC(=O)[C@H](CC(=O)O)NC(=O)CNC(=O)[C@H](CCCN=C(N)N)NC(=O)CNC1=O (single isomer, unassigned) [listing 1 of 2 here] | 11.4 | – | –
2 | CN1C(=O)[C@@H](N)CSSC(C)(C)[C@@H](C(N)=O)NC(=O)[C@H](CC(=O)O)NC(=O)CNC(=O)[C@@H]1CCCN=C(N)N (H-C[NMeR]GD[Pen]-NH2; disulfide 1-5) | 0.2 | 0.0093 | –
3 | CN1C(=O)c2ccccc2SSCCNC(=O)[C@@H](CC(=O)O)NC(=O)CNC(=O)[C@H]1CCCNC(=N)N | 0.236 | 0.0095 | –
4 | CC(=O)N[C@H]1CSSC(C)(C)[C@@H](C(N)=O)NC(=O)[C@H](CC(=O)O)N(C)C(=O)CNC(=O)[C@H](CCCN=C(N)N)NC1=O (single isomer, unassigned) | 137 | – | –
5 | CC(=O)N[C@H]1CSS[C@@H](c2ccccc2)[C@@H](C(N)=O)NC(=O)[C@H](CC(=O)O)NC(=O)CNC(=O)[C@H](CCCNC(=N)N)N(C)C1=O (Ac-C[NMeR]GD[X4]-NH2; disulfide 1-5) | – | 0.045 | –
6 | CC(=O)N[C@H]1CSSC(C)(C)[C@@H](C(N)=O)NC(=O)[C@H](CC(=O)O)NC(=O)CNC(=O)[C@H](CCCN=C(N)N)N(C)C(=O)CN(C)C1=O (single isomer, unassigned) | 0.15 | 0.02 | –
7 | CC(=O)N[C@H]1CSS[C@H](c2ccccc2)[C@@H](C(N)=O)NC(=O)[C@H](CC(=O)O)NC(=O)CNC(=O)[C@H](CCCN=C(N)N)N(C)C1=O (Ac-C[NMeR]GD[X1]-NH2; disulfide 1-5) | 0.098 | 0.125 | –
8 | CC(=O)N[C@@H]1C(=O)N(C)[C@@H](CCCN=C(N)N)C(=O)NCC(=O)N[C@@H](CC(=O)O)C(=O)N[C@H](C(N)=O)C(C)(C)SSC1(C)C (single isomer, unassigned) | 0.37 | 0.0025 | –
9 | CN1CC(=O)N[C@@H](CCCNC(=N)N)C(=O)NCC(=O)N[C@@H](CC(=O)O)C(=O)Nc2ccccc2SSc2ccccc2C1=O | 3.46 | 0.143 | –
10 | CC(=O)N[C@H]1CSSC(C)(C)[C@@H](C(N)=O)NC(=O)[C@H](CC(=O)O)NC(=O)CNC(=O)[C@H](CCCN=C(N)N)NC(=O)CN(C)C1=O (single isomer, unassigned) | 1.2 | – | –
11 | CC(=O)N[C@@H]1CSSC(C)(C)[C@H](C(N)=O)NC(=O)C(CC(=O)O)NC(=O)CNC(=O)C(CCCN=C(N)N)NC1=O (single isomer, unassigned; 12) | – | – | 4.12
12 | CC(=O)N[C@@H]1CSSC(C)(C)[C@H](C(N)=O)NC(=O)[C@@H](CC(=O)O)NC(=O)CNC(=O)[C@H](CCCN=C(N)N)N(C)C1=O | 1.79 | 0.082 | –
13 | CC(S)C(=O)N[C@H]1CSSC(C)(C)[C@@H](C(N)=O)NC(=O)[C@H](CC(=O)O)NC(=O)CNC(=O)[C@H](CCCN=C(N)N)N(C)C1=O (some centres not stated) (X3-C[NMeR]GD[Pen]-NH2; disulfide 1-5) | 0.34 | 0.0243 | –
14 | CC(=O)N[C@H]1CSS[C@H](c2ccccc2)[C@@H](C(=O)O)NC(=O)[C@H](CC(=O)O)NC(=O)CNC(=O)[C@H](CCCNC(=N)N)N(C)C1=O (Ac-C[NMeR]GD[X1]-OH; disulfide 1-5) | – | 0.0021 | –
15 | CC(=O)N[C@H]1CSSC(C)(C)[C@@H](C(N)=O)NC(=O)[C@H](CC(=O)O)NC(=O)CNC(=O)[C@H](CCCNC(=N)N)NC(=O)CN(C)C1=O (single isomer, unassigned) | – | 0.077 | –
16 | CC(=O)N[C@@H]1CSSC(C)(C)[C@H](C(N)=O)NC(=O)[C@H](CC(=O)O)NC(=O)CNC(=O)[C@@H](CCCNC(=N)N)NC1=O | > 200 | > 1000 | –
17 | CC(=O)N[C@@H]1CSSC(C)(C)[C@H](C(N)=O)NC(=O)[C@@H](CC(=O)O)NC(=O)CNC(=O)[C@@H](CCCN=C(N)N)N(Cc2ccccc2)C1=O | 7.74 | > 100 | –
18 | CN1C(=O)[C@@H](N)CSSC(C)(C)[C@@H](C(=O)O)NC(=O)[C@H](CC(=O)O)NC(=O)CNC(=O)[C@@H]1CCCN=C(N)N (H-C[NMeR]GD[Pen]-OH; disulfide 1-5) | 0.12 | 0.0048 | –
19 | CN1C(=O)[C@@H](NCC(=O)c2ccccc2)CSSC(C)(C)[C@@H](C(N)=O)NC(=O)[C@H](CC(=O)O)NC(=O)CNC(=O)[C@@H]1CCCN=C(N)N (H-[X2][NMeR]GD[Pen]-NH2; disulfide 1-5) | 0.28 | 0.035 | –
20 | CC(=O)N[C@H]1CSSC[C@@H](C(N)=O)NC(=O)[C@H](CC(=O)O)NC(=O)CNC(=O)[C@H](CCCN=C(N)N)NC1=O (single isomer, unassigned) | 16.2 | – | –
21 | CC(=O)N[C@@H]1CSSC(C)(C)[C@H](C(N)=O)NC(=O)C(CC(=O)O)NC(=O)CNC(=O)C(CCCN=C(N)N)NC1=O (single isomer, unassigned; 31) | – | 3 | 20.3
22 | CC(=O)N[C@H]1CSSC(C)(C)[C@@H](C(N)=O)NC(=O)[C@H](CC(=O)O)NC(=O)CN(C)C(=O)[C@H](CCCN=C(N)N)NC1=O (single isomer, unassigned) | 73.4 | 1.25 | –

Continued, values first:

Row | IC50 ([1]; Canis lupus familiaris, Plasma) [µM] | Ki [2] [µM] | IC50 [1] [µM] | SMILES
23 | – | 7.04 | – | CC(=O)N[C@H]1CSSC(C)(C)[C@@H](C(N)=O)NC(=O)[C@H](CC(=O)O)N(C)C(=O)CNC(=O)[C@H](CCCNC(=N)N)N(C)C1=O (single isomer, unassigned)
24 | 1.01 | 0.82 | – | CN1C(=O)[C@@H]2CCCN2C(=O)c2ccccc2SSc2ccccc2NC(=O)[C@H](CC(=O)O)NC(=O)CNC(=O)[C@@H]1CCCN=C(N)N
25 | 8.08 | – | – | N=C(N)NCCC[C@@H]1NC(=O)c2ccccc2SSC[C@@H](C(N)=O)NC(=O)[C@H](CC(=O)O)NC(=O)CNC1=O (single isomer, unassigned)
26 | 98.7 | 2.65 | – | CC(=O)N[C@H]1CSSC(C)(C)[C@H](C(N)=O)NC(=O)[C@@H](CC(=O)O)NC(=O)CNC(=O)[C@@H](CCCNC(=N)N)NC1=O
27 | – | > 10 | – | CC(=O)N[C@H]1CSSC(C)(C)[C@@H](C(N)=O)NC(=O)[C@H](CC(=O)O)NC(=O)CNC(=O)[C@H](CCCNC(=N)N)N(C)C(=O)[C@@H]2CCCN2C1=O
28 | 0.25 | 0.026 | – | CCCCC(=O)N[C@H]1CSSC(C)(C)[C@@H](C(N)=O)NC(=O)[C@H](CC(=O)O)NC(=O)CNC(=O)[C@H](CCCN=C(N)N)N(C)C1=O (Pentanoyl-C[NMeR]GD[Pen]-NH2; disulfide 1-5)
29 | – | 0.065 | – | CCN1C(=O)[C@H](NC(C)=O)CSSC(C)(C)[C@H](C(N)=O)NC(=O)[C@@H](CC(=O)O)NC(=O)CNC(=O)[C@H]1CCCNC(=N)N (single isomer, unassigned)
30 | – | 25.3 | – | CC(=O)N[C@H]1CSSC(C)(C)[C@@H](C(N)=O)NC(=O)[C@H](CC(=O)O)N(C)C(=O)CNC(=O)[C@H](CCCNC(=N)N)NC1=O (single isomer, unassigned)
31 | – | 0.28 | – | CC(=O)N[C@H]1CSSc2ccccc2NC(=O)[C@H](CC(=O)O)NC(=O)CNC(=O)[C@H](CCCNC(=N)N)NC1=O (single isomer, unassigned)
32 | 24.4 | – | – | CC(=O)N[C@@H]1CSSC(C)(C)[C@H](C(N)=O)NC(=O)[C@@H](CC(=O)O)NC(=O)CNC(=O)[C@@H](CCCN=C(N)N)N(C)C(=O)[C@@H]2CCCN2C1=O
33 | – | 4.2 | – | CC(=O)N[C@@H](CCCN=C(N)N)C(=O)NCC(=O)N[C@@H](CC(=O)O)C(N)=O
34 | 0.05 | – | – | CC(=O)N[C@H]1CSS[C@@H](c2ccccc2)[C@@H](C(N)=O)NC(=O)[C@H](CC(=O)O)NC(=O)CNC(=O)[C@H](CCCN=C(N)N)N(C)C1=O (Ac-C[NMeR]GD[X4]-NH2; disulfide 1-5)
35 | 23.4 | – | – | CC(=O)N[C@H]1CSSC(C)(C)[C@@H](C(N)=O)NC(=O)[C@H](CC(=O)O)N(C)C(=O)CNC(=O)[C@H](CCCN=C(N)N)N(C)C1=O (single isomer, unassigned)
36 | 0.102 | 0.0245 | – | CN1CC(=O)N(C)[C@@H](CCCN=C(N)N)C(=O)NCC(=O)N[C@@H](CC(=O)O)C(=O)Nc2ccccc2SSc2ccccc2C1=O
37 | 4.12 | 0.72 | – | CC(=O)N[C@@H]1CSSC(C)(C)[C@H](C(N)=O)NC(=O)[C@@H](CC(=O)O)NC(=O)CNC(=O)[C@H](CCCNC(=N)N)NC1=O
38 | 0.29 | 0.027 | – | N=C(N)NCCC[C@@H]1NC(=O)c2ccccc2SSc2ccccc2NC(=O)[C@H](CC(=O)O)NC(=O)CNC1=O (single isomer, unassigned)
39 | 0.6 | – | – | CN1C(=O)c2ccccc2SSc2ccccc2NC(=O)[C@@H](CC(=O)O)NC(=O)CNC(=O)[C@@H]1CCCN=C(N)N
40 | 0.17 | – | – | CC(=O)N[C@H]1CSSc2ccccc2NC(=O)[C@H](CC(=O)O)NC(=O)CNC(=O)[C@H](CCCN=C(N)N)N(C)C1=O (single isomer, unassigned)
41 | 0.9 | – | – | CCN1C(=O)[C@@H](NC(C)=O)CSSC(C)(C)[C@@H](C(N)=O)NC(=O)[C@H](CC(=O)O)NC(=O)CNC(=O)[C@@H]1CCCN=C(N)N (single isomer, unassigned)
42 | – | 0.026 | – | CC(=O)N[C@H]1CSSc2ccccc2NC(=O)[C@H](CC(=O)O)NC(=O)CNC(=O)[C@H](CCCNC(=N)N)N(C)C1=O (single isomer, unassigned)
43 | 26 | – | – | CN1C(=O)c2ccccc2SSc2ccccc2NC(=O)[C@H](CC(=O)O)NC(=O)CNC(=O)[C@H]1CCCN=C(N)N
44 | 9.71 | – | – | CC(=O)N[C@H]1CSSc2ccccc2NC(=O)[C@H](CC(=O)O)NC(=O)CNC(=O)[C@H](CCCN=C(N)N)NC1=O (single isomer, unassigned)
45 | 0.09 | – | – | CN1C(=O)c2ccccc2SSc2ccccc2NC(=O)[C@H](CC(=O)O)NC(=O)CNC(=O)[C@@H]1CCCN=C(N)N (single isomer, unassigned)
46 | 0.04 | – | – | CC(=O)N[C@H]1CSS[C@H](c2ccccc2)[C@@H](C(=O)O)NC(=O)[C@H](CC(=O)O)NC(=O)CNC(=O)[C@H](CCCN=C(N)N)N(C)C1=O (Ac-C[NMeR]GD[X1]-OH; disulfide 1-5)
47 | – | 0.61 | – | CC(=O)N[C@H]1CSSC(C)(C)[C@@H](C(N)=O)NC(=O)[C@H](CC(=O)O)NC(=O)CNC(=O)[C@H](CCCN=C(N)N)NC(=O)CNC1=O (single isomer, unassigned) [listing 2 of 2 here]
